Assay results taken from ChEMBL document CHEMBL2331324, “Synthesis and biological evaluation of guanidino analogues of roscovitine” (Eur J Med Chem, 2013).

Key:
[1] = target: Phosphorylase kinase (Homo sapiens) (UniProt P15735+P46020+P46019+Q93100+Q16816); assay: Inhibition of recombinant PHK (unknown origin) assessed as residual activity using [gamma-33P]ATP as substrate at 1 uM; format: protein-complex assay
Method in brief: (§1)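 Selectivity panel run under previously published conditions. Screened at 1 μM in duplicate. Reactions started with [γ-33P]ATP (800 cpm/pmol) at 5, 20 or 50 μM, chosen to be at or below each enzyme's ATP Km. Stopped with phosphoric acid, spotted onto P81 filters. Result expressed as residual kinase activity.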

[2] = target: Serine/threonine-protein kinase PAK 6 (Homo sapiens) (UniProt Q9NQU5); assay: Inhibition of recombinant PAK6 (unknown origin) assessed as residual activity using [gamma-33P]ATP as substrate at 1 uM; method in brief: as §1
[3] = target: Mitogen-activated protein kinase 13 (Homo sapiens) (UniProt O15264); assay: Inhibition of recombinant p38 MAPKdelta (unknown origin) assessed as residual activity using [gamma-33P]ATP as substrate at 1 uM
Method in brief: (§2)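 Kinase panel screen with each compound at 1 µM, in duplicate. Reactions were started with [γ-33P]ATP (800 cpm/pmol) at 5, 20 or 50 µM, chosen per enzyme to be at or below its ATP Km. Reactions were stopped with phosphoric acid and spotted onto P81 filters. Results are given as residual kinase activity.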

[4] = target: Serine/threonine-protein kinase 16 (Homo sapiens) (UniProt O75716); assay: Inhibition of recombinant MPSK1 (unknown origin) assessed as residual activity using [gamma-33P]ATP as substrate at 1 uM; method in brief: as §1
[5] = target: MAP kinase-interacting serine/threonine-protein kinase 1 (Homo sapiens) (UniProt Q9BUB5); assay: Inhibition of recombinant MNK1 (unknown origin) assessed as residual activity using [gamma-33P]ATP as substrate at 1 uM; method in brief: as §1
[6] = target: Mitogen-activated protein kinase kinase kinase 11 (Homo sapiens) (UniProt Q16584); assay: Inhibition of recombinant MLK3 (unknown origin) assessed as residual activity using [gamma-33P]ATP as substrate at 1 uM; method in brief: as §1
[7] = target: Dual specificity mitogen-activated protein kinase kinase 6 (Homo sapiens) (UniProt P52564); assay: Inhibition of recombinant MKK6 (unknown origin) assessed as residual activity using [gamma-33P]ATP as substrate at 1 uM; method in brief: as §1
[8] = target: MAP/microtubule affinity-regulating kinase 4 (Homo sapiens) (UniProt Q96L34); assay: Inhibition of recombinant MARK4 (unknown origin) assessed as residual activity using [gamma-33P]ATP as substrate at 1 uM; method in brief: as §1
[9] = target: Serine/threonine-protein kinase MARK2 (Homo sapiens) (UniProt Q7KZI7); assay: Inhibition of recombinant MARK2 (unknown origin) assessed as residual activity using [gamma-33P]ATP as substrate at 1 uM; method in brief: as §1
[10] = target: MAP kinase-activated protein kinase 3 (Homo sapiens) (UniProt Q16644); assay: Inhibition of recombinant MAPKAPK3 (unknown origin) assessed as residual activity using [gamma-33P]ATP as substrate at 1 uM; method in brief: as §1
[11] = target: Mitogen-activated protein kinase 8 (Homo sapiens) (UniProt P45983); assay: Inhibition of recombinant JNK1 (unknown origin) assessed as residual activity using [gamma-33P]ATP as substrate at 1 uM; method in brief: as §1
[12] = target: Homeodomain-interacting protein kinase 3 (Homo sapiens) (UniProt Q9H422); assay: Inhibition of recombinant HIPK3 (unknown origin) assessed as residual activity using [gamma-33P]ATP as substrate at 1 uM
Method in brief: (§3)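 Recombinant kinase panel screened at 1 µM in duplicate. Reactions started with [γ-33P]ATP (800 cpm/pmol) at 5, 20 or 50 µM, chosen to sit at or below each enzyme's ATP Km. Stopped with phosphoric acid and spotted onto P81 filters. Result given as residual kinase activity.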

[13] = target: Mitogen-activated protein kinase 15 (Homo sapiens) (UniProt Q8TD08); assay: Inhibition of recombinant ERK8 (unknown origin) assessed as residual activity using [gamma-33P]ATP as substrate at 1 uM; method in brief: as §3
[14] = target: Tyrosine-protein kinase ZAP-70 (Homo sapiens) (UniProt P43403); assay: Inhibition of recombinant ZAP70 (unknown origin) assessed as residual activity using [gamma-33P]ATP as substrate at 1 uM; method in brief: as §2
[15] = target: Tyrosine-protein kinase Yes (Homo sapiens) (UniProt P07947); assay: Inhibition of recombinant YES1 (unknown origin) assessed as residual activity using [gamma-33P]ATP as substrate at 1 uM; method in brief: as §2
[16] = target: High affinity nerve growth factor receptor (Homo sapiens) (UniProt P04629); assay: Inhibition of recombinant TRKA (unknown origin) assessed as residual activity using [gamma-33P]ATP as substrate at 1 uM; method in brief: as §2
[17] = target: Angiopoietin-1 receptor (Homo sapiens) (UniProt Q02763); assay: Inhibition of recombinant TIE2 (unknown origin) assessed as residual activity using [gamma-33P]ATP as substrate at 1 uM; method in brief: as §2
Homo sapiens = organism: Homo sapiens; assay: Inhibition of recombinant PKA (unknown origin) assessed as residual activity using [gamma-33P]ATP as substrate at 1 uM; method in brief: as §1
[18] = target: RAC-alpha serine/threonine-protein kinase (Homo sapiens) (UniProt P31749); assay: Inhibition of recombinant PKB alpha (unknown origin) assessed as residual activity using [gamma-33P]ATP as substrate at 1 uM; method in brief: as §1
[19] = target: Ephrin type-A receptor 2 (Homo sapiens) (UniProt P29317); assay: Inhibition of recombinant EPH-A2 (unknown origin) assessed as residual activity using [gamma-33P]ATP as substrate at 1 uM; method in brief: as §3
[20] = target: Dual specificity tyrosine-phosphorylation-regulated kinase 1A (Homo sapiens) (UniProt Q13627); assay: Inhibition of recombinant DYRK1A (unknown origin) assessed as residual activity using [gamma-33P]ATP as substrate at 1 uM; method in brief: as §3
[21] = target: Dual specificity protein kinase CLK2 (Homo sapiens) (UniProt P49760); assay: Inhibition of recombinant CLK2 (unknown origin) assessed as residual activity using [gamma-33P]ATP as substrate at 1 uM; method in brief: as §3
[22] = target: Aurora kinase A (Homo sapiens) (UniProt O14965); assay: Inhibition of recombinant AURA (unknown origin) assessed as residual activity using [gamma-33P]ATP as substrate at 1 uM; method in brief: as §3
MCF7 [23] = assay: Cell cycle arrest in human MCF7 cells assessed as accumulation of cells in G2+M phase at 100 uM after 24 hrs by propidium iodide staining based flow cytometry relative to untreated control; format: functional
Method in brief: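 Flow cytometry on MCF7 cells given 100 µM for 24 h. About one million cells fixed in 90% methanol and rehydrated. DNA stained with propidium iodide, read at 488/575 nm (ex/em). The value is the G2+M fraction of treated cells divided by the G2+M fraction of untreated control cells.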

MCF7 [24] = assay: Cytotoxicity against human MCF7 cells assessed as inhibition of cell viability after 72 hrs by calcien AM dye based fluorescence analysis; format: functional; details: MCF7, 72 h
Method in brief: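 MCF7 cells grown in DMEM with 10% FBS, 2 mM glutamine, penicillin and streptomycin at 37 °C and 5% CO2. About 10,000 cells per well, left 4 h, then a concentration range added in triplicate, DMSO ≤0.5% final. After 72 h, 1 µg/ml calcein AM (final) for 1 h; fluorescence read at 485/538 nm. Viability given as % of control; IC50 read graphically from dose-response curves; mean of ≥3 independent experiments.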

Dual specificity protein kinase CLK2 (Homo sapiens), sequence (P49760 whole entry, looked up): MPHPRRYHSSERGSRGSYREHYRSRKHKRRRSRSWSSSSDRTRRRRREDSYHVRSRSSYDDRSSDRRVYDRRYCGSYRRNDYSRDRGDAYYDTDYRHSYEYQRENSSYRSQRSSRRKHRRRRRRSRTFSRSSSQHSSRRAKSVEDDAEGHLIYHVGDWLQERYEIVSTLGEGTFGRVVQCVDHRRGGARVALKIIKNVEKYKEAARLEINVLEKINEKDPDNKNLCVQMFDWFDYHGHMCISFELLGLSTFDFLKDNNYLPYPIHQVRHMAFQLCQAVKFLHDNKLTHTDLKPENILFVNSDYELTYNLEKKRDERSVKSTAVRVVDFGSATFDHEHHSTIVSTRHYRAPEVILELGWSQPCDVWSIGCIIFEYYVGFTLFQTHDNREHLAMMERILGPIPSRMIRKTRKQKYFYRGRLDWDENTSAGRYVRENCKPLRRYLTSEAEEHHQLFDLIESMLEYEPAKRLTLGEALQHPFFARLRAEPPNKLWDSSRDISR
Mitogen-activated protein kinase kinase kinase 11 (Homo sapiens), sequence (Q16584 whole entry, looked up): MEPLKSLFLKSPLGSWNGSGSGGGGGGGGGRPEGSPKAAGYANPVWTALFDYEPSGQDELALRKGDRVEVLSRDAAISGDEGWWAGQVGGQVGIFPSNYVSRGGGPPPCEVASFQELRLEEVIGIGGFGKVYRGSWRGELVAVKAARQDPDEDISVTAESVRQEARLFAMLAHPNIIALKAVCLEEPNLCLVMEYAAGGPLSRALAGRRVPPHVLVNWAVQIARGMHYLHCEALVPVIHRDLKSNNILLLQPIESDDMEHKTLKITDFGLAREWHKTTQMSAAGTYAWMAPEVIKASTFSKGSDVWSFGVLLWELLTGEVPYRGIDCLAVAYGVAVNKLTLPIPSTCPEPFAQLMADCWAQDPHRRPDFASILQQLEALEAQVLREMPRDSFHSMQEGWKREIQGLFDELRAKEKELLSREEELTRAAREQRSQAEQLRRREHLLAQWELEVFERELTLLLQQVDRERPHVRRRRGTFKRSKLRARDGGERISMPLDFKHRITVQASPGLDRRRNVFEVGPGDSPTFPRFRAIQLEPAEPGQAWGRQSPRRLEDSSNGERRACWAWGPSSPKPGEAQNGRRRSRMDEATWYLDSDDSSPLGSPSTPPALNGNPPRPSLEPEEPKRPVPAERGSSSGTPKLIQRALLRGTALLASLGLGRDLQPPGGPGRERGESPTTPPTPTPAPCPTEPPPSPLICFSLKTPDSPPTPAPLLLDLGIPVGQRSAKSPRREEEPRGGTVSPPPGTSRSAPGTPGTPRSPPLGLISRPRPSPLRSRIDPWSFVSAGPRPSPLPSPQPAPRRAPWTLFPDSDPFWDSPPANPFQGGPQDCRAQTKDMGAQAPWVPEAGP
MAP kinase-activated protein kinase 3 (Homo sapiens), sequence (Q16644 whole entry, looked up): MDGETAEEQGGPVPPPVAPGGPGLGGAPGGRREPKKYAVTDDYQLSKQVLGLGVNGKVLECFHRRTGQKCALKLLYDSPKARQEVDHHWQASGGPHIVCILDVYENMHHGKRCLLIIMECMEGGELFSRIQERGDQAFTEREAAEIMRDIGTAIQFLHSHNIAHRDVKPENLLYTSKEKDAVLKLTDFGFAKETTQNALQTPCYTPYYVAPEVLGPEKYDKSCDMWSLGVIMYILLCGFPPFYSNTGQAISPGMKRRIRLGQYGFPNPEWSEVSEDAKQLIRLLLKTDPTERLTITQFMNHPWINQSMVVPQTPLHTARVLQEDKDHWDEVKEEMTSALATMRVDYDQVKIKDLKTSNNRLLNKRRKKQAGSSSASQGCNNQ
Homeodomain-interacting protein kinase 3 (Homo sapiens), sequence (Q9H422 whole entry, looked up): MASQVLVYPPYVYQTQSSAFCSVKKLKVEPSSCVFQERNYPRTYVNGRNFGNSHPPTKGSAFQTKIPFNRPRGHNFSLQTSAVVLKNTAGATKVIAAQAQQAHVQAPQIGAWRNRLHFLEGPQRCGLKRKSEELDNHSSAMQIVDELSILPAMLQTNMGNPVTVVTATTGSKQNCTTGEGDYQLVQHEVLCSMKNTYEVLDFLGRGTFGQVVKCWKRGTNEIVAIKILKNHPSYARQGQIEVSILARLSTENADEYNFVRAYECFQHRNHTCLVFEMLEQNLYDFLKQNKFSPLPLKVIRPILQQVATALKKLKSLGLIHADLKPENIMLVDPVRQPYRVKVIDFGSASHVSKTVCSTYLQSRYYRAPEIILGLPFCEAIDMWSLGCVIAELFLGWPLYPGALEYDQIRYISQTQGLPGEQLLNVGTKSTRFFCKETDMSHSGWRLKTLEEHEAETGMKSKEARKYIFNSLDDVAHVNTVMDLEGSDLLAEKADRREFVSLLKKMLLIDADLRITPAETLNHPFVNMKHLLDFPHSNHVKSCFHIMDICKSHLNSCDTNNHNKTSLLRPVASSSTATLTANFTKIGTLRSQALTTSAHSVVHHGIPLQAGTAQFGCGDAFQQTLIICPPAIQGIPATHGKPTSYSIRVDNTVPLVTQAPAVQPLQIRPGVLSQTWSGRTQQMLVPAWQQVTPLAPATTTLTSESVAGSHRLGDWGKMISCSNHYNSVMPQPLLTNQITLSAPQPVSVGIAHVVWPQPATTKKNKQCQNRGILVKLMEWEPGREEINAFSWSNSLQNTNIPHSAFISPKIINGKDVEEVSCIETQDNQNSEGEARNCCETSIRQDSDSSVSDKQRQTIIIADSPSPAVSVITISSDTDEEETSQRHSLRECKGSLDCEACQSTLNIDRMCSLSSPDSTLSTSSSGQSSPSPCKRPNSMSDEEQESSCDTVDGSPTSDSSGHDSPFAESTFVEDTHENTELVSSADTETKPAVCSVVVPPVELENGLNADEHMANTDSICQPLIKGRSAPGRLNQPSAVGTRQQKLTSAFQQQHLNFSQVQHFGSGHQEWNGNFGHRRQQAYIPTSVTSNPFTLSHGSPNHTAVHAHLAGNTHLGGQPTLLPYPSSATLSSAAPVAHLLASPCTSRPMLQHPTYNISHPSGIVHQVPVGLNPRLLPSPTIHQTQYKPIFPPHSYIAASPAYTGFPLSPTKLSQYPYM
Tyrosine-protein kinase ZAP-70 (Homo sapiens), sequence (P43403 whole entry): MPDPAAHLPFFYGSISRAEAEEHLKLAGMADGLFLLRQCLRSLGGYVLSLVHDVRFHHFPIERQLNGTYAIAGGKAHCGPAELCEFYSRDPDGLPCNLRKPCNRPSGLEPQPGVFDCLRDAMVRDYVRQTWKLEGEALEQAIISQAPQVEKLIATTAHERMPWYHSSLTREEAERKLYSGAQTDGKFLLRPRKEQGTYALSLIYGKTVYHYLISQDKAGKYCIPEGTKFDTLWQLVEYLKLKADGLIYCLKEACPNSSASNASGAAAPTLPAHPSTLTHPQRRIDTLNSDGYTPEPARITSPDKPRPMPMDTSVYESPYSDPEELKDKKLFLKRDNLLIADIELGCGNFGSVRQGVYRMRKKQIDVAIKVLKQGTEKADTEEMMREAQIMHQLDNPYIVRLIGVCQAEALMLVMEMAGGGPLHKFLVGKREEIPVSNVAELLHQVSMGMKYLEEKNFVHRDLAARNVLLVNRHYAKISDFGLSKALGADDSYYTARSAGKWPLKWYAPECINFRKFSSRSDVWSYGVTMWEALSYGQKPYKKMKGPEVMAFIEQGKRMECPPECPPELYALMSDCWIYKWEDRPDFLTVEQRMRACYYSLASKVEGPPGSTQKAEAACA
Dual specificity mitogen-activated protein kinase kinase 6 (Homo sapiens), sequence (P52564 whole entry): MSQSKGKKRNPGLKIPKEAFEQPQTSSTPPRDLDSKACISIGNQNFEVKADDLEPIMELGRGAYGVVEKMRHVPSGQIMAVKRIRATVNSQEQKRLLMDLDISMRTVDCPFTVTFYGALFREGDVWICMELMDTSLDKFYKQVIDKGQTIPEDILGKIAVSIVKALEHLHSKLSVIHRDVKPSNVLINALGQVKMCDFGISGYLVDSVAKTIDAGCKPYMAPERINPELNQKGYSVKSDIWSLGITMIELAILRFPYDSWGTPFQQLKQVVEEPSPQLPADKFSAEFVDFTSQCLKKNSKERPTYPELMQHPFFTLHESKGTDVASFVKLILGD
Mitogen-activated protein kinase 8 (Homo sapiens), sequence (P45983 whole entry): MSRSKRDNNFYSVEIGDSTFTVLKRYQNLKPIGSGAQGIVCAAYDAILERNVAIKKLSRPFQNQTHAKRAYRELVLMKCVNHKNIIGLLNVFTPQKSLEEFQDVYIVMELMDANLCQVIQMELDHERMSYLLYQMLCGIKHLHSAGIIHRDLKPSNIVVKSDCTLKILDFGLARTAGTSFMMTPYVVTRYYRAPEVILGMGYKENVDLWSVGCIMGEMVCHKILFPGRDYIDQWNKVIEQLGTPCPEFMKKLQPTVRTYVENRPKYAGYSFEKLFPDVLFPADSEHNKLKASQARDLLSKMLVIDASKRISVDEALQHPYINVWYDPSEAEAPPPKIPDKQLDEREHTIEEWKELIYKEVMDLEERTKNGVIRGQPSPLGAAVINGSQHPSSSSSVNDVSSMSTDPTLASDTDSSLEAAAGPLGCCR
Mitogen-activated protein kinase 15 (Homo sapiens), sequence (Q8TD08 whole entry): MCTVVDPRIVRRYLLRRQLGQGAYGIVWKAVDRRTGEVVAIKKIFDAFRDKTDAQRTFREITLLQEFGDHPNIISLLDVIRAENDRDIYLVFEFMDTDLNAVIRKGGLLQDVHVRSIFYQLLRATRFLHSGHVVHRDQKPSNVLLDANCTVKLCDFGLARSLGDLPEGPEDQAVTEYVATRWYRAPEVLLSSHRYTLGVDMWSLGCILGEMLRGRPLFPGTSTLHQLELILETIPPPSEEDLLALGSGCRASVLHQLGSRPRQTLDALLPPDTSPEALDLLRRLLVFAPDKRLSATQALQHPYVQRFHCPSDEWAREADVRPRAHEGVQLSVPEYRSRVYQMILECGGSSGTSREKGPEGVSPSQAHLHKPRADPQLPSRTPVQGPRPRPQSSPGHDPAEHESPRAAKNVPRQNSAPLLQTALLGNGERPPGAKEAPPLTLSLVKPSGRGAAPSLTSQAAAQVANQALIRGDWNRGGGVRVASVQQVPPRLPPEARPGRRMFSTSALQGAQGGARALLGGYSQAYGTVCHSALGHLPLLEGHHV

Row | Activity [1] [%] | Activity [2] [%] | Activity [3] [%] | Activity [4] [%] | Activity [5] [%] | Activity [6] [%] | Activity [7] [%] | Activity [8] [%] | Activity [9] [%] | Activity [10] [%] | Activity [11] [%] | Activity [12] [%] | Activity [14] [%] | Activity [15] [%] | Activity [16] [%] | Activity [17] [%] | Activity (Homo sapiens) [%] | Activity [18] [%] | Activity [19] [%] | Compound | Activity [13] [%] | other results
1 | 14 | 26 | 37 | 36 | 173 | 37 | 72 | 38 | 45 | 80 | 88 | 38 | 86 | 13 | 24 | 39 | 90 | 99 | 22 | CC[C@H](CO)Nc1nc(NC(=N)N)c2ncn(C(C)C)c2n1 | 16 | Activity [20]: 1%; Activity [21]: 4%; Activity [22]: 39%; Ratio (MCF7 [23]): 1.8; IC50 (MCF7 [24]): 4.5 µM
2 | 12 | 17 | 23 | 28 | 178 | 37 | 88 | 29 | 62 | 78 | 78 | 24 | 109 | 11 | 28 | 40 | 83 | 107 | 17 | CC[C@@H](CO)Nc1nc(NC(=N)N)c2ncn(C(C)C)c2n1 | 18 | Activity [20]: 1%; Activity [21]: 4%; Activity [22]: 30%; Ratio (MCF7 [23]): 1.6; IC50 (MCF7 [24]): 1.6 µM
